pIC50: −log10 of the molar value. A value given as a limit tells only on which side of the number the result lay.

This note sets out measurements from ChEMBL document CHEMBL1909500, “Synthesis and in vitro anticancer activity of 6,7-methylenedioxy (or 5-hydroxy-6-methoxy)-2-(substituted selenophenyl)quinolin-4-one analogs” (Eur J Med Chem, 2011).

Test [1] concerns Detroit 551. Kind of test: Selectivity ratio of IC50 for human Detroit 551 cells to IC50 for human Hep3B cells.
Test [2] can be described thus: Cytotoxicity against human Hep3B cells after 48 hrs by MTT assay. The format is functional, cell-based, Hep 3B2. A digest of the protocol: (§1)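 Hep 3B (hepatoma) or Detroit 551 (normal skin) cells, grown at 37 °C and 5% CO₂ in DMEM with 10% FBS, penicillin/streptomycin and 1% L-glutamine, were used in log phase. Cells were exposed to vehicle or compound for 48 h. Growth was read by MTT reduction at 570 nm, and IC50 was calculated.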
In general terms: Tetrazolium dyes change colour on reduction, which living cells bring about.

The test system of another test is HL-60. The test can be described thus: Cytotoxicity against human HL60 cells after 48 hrs by MTT assay. The class given is functional, cell-based. To be noted: HL-60, 48 h. A digest of the protocol:
(§2)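 H460 or HL-60 cells were exposed to vehicle or compound for 48 h. Growth was read by MTT reduction at 570 nm, and IC50 was calculated.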

In another test the test system is NCI-H460. The test can be described thus: Cytotoxicity against human H460 cells after 48 hrs by MTT assay. The format is functional, cell-based. The settings on record: NCI-H460, 48 h. A digest of the protocol:
as §2

Test [3] deals with Detroit 551. The test can be described thus: Selectivity ratio of IC50 for human Detroit 551 cells to IC50 for human H460 cells.
For test [4], the system named is Detroit 551. The test can be described thus: Cytotoxicity against human Detroit 551 cells after 48 hrs by MTT assay. The class given is cell-based. The settings on record: Detroit 551, 48 h. A digest of the protocol: as §1

One may read the pIC50 as −log10 of the IC50, conventionally taken in molar units. On to `O=c1cc(-c2ccc[se]2)[nH]c2cc3c(cc12)OCO3`, for which the “Ratio IC50” value with Detroit 551 [1] and in the test with Detroit 551 [3] was 50 throughout. In addition, the pIC50 in test [2] was 6.10; in the test with HL-60 it was 6.30; in the test with NCI-H460, 6.00; in the test with Detroit 551 [4] it was 4.30.
As for `O=c1cc(-c2ccsc2)[nH]c2cc3c(cc12)OCO3`, the pIC50 was 5.66 in test [2], 6.05 in the test on HL-60, 5.37 in the test with NCI-H460 and less than 4.60 in the test with Detroit 551 [4].
As for `Oc1cc(-c2cccs2)nc2cc3c(cc12)OCO3`, the pIC50 was 6.15 in test [2], 6.00 with HL-60, 6.00 with NCI-H460 and less than 5.30 in the test with Detroit 551 [4].
Take `COc1ccc2[nH]c(-c3ccc[se]3)cc(=O)c2c1O`: the pIC50 was 6.15 in test [2], 5.96 with HL-60, 6.40 in the test on NCI-H460 and 4.00 with Detroit 551 [4].
Taken in the same sequence, the figures for `Cc1ccc(-c2cc(=O)c3cc4c(cc3[nH]2)OCO4)o1` were 5.00, 5.37, 5.01 and less than 5.00.
For `COc1ccc2[nH]c(-c3ccc(C)[se]3)cc(=O)c2c1O`, in that order: 6.10, 6.40, 6.05 and less than 4.30.
`COc1ccc2[nH]c(-c3ccc(C)[se]3)cc(=O)c2c1`: the pIC50 in test [2] was 5.52; with HL-60, 6.40; with NCI-H460 it was 5.70; with Detroit 551 [4] it was less than 5.00.
Taken in the same sequence, the figures for `COc1ccc2[nH]c(-c3ccc(C)[se]3)cc(=O)c2c1OC` were less than 4.30, 5.51, less than 4.30 and less than 4.30.
As for `O=c1cc(-c2cc[se]c2)[nH]c2cc3c(cc12)OCO3`, the pIC50 in test [2] is 6.10; in the test on HL-60 it was 6.05; in the test on NCI-H460, 5.85; in the test with Detroit 551 [4], less than 5.00.
For `COc1ccc2[nH]c(-c3ccc[se]3)cc(=O)c2c1`, in that order: 5.49, 6.22, 5.62 and less than 5.00.
Taken in the same sequence, the figures for `O=c1cc(-c2ccoc2)[nH]c2cc3c(cc12)OCO3` were 5.02, 5.47, 4.80 and less than 4.60.
For `COc1ccc2[nH]c(-c3ccc[se]3)cc(=O)c2c1OC`, in that order: less than 4.00, 5.11, 4.04 and less than 4.00.
For `COc1ccc2[nH]c(-c3cc[se]c3)cc(=O)c2c1OC`, the pIC50 in test [2] is 4.00; with HL-60 it was 5.77; in the test on NCI-H460 it was 4.00; in the test on Detroit 551 [4] it was less than 4.00.
For the molecule `COc1ccc2[nH]c(-c3cc[se]c3)cc(=O)c2c1`, the negative-log IC50 (pIC50) in test [2] was 5.43; in the test with HL-60 it was 6.15; with NCI-H460, 5.64; in the test on Detroit 551 [4], less than 5.00.
For `COc1ccc2[nH]c(-c3cc[se]c3)cc(=O)c2c1O`, in that order: 6.52, 6.40, 6.10 and less than 4.00.
For `Oc1cc(-c2ccco2)nc2cc3c(cc12)OCO3`, in that order: less than 4.82, 5.17, less than 4.82 and less than 4.82.
For `Cc1ccc(-c2cc(=O)c3cc4c(cc3[nH]2)OCO4)s1`, the negative logarithm of the IC50 (pIC50) in test [2] is 6.15; in the test with HL-60, 6.52; in the test on NCI-H460, 6.40; in the test on Detroit 551 [4], less than 5.30.
